Reference: ChEMBL document CHEMBL1649304, “Efficacy of posaconazole as treatment and prophylaxis against Fusarium solani” (Antimicrob Agents Chemother, 2010)
Values after ≈ are worked out from the molar mass of the structure shown. Active and inactive are the calls of the source. The rule behind the calls is not given here.

What was measured:
[1] = tested on: Fusarium solani; assay: Antifungal activity against inoculum range 6.5 x 10^5 to 6.8 x 10^5 conidia/animal Fusarium solani infected in ICR mouse assessed as rate of survival at 12.5 mg/kg, po BID treated after 12 hrs of inoculation; assay type: functional, organism-based; set-up: dose 12.5 mg/kg
Outline: (§1)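 Neutropenic ICR mice (5-fluorouracil 150 mg/kg i.v., day −1) were infected i.v. with F. solani 95-2478 conidia. Posaconazole oral suspension was gavaged BID starting 12 h postinoculation and continued to day 9, then mice were followed off therapy to day 15. Moribund mice were euthanized and death was recorded the next day. Median and percent survival come from Kaplan-Meier curves versus untreated controls.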

[2] = tested on: Fusarium solani; assay: Antifungal activity against inoculum range 7.7 x 10^4 to 7.8 x 10^4 conidia/animal Fusarium solani infected in ICR mouse assessed as bacterial count in kidney tissue at 25 mg/kg, po BID treated after 12 hrs of inoculation; assay type: functional
Outline: (§2)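 Outbred ICR mice were made neutropenic with 5-fluorouracil 150 mg/kg i.v. 1 day before i.v. infection with F. solani isolate 95-2478 conidia (0.2 ml). Posaconazole oral suspension was given by gavage BID from 12 h after inoculation until day 9. Kidneys from moribund animals were homogenized and plated on potato dextrose agar, and CFU/g was counted after 48 h. Group medians were compared with untreated controls by Mann-Whitney.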

[3] = tested on: Fusarium solani; assay: Antifungal activity against inoculum range 6.5 x 10^5 to 6.8 x 10^5 conidia/animal Fusarium solani infected in ICR mouse assessed as rate of survival at 50 mg/kg, po BID treated after 12 hrs of inoculation; assay type: functional, organism-based; set-up: dose 50 mg/kg; outline: as §1
[4] = tested on: Fusarium solani; assay: Antifungal activity against inoculum range 7.7 x 10^4 to 7.8 x 10^4 conidia/animal Fusarium solani infected in ICR mouse assessed as bacterial count in kidney tissue at 12.5 mg/kg, po BID treated after 12 hrs of inoculation; assay type: functional; outline: as §2
[5] = tested on: Fusarium solani; assay: Antifungal activity against inoculum of 1x10^5 conidia/ml Fusarium solani isolate 95-2478 after 48 hrs by XTT assay; assay type: functional, organism-based; conditions: isolate 95-2478, 48 h
Outline: (§3)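 Isolate 95-2478 conidia were grown 10 days at 37°C on potato dextrose agar. They were exposed in microtiter trays to posaconazole (DMSO stock; final 0 to 8 μg/ml) in RPMI with 2% glucose and 0.165 M MOPS, pH 7.0. Incubation ran 24 or 48 h, and XTT reduction was read at 492 nm in triplicate. Absorbance was expressed as percent of growth control, and IC50/IC90 came from a four-parameter inhibitory sigmoid fit.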

[6] = tested on: Fusarium solani; assay: Antifungal activity against inoculum range 6.5 x 10^5 to 6.8 x 10^5 conidia/animal Fusarium solani infected in ICR mouse assessed as rate of survival at 25 mg/kg, po BID treated after 12 hrs of inoculation; assay type: functional, organism-based; set-up: dose 25 mg/kg; outline: as §1
[7] = tested on: Fusarium solani; assay: Antifungal activity against high inoculum 2.9 x 10^6 conidia/animal Fusarium solani infected in ICR mouse assessed as rate of survival at 25 mg/kg, po BID treated after 12 hrs of inoculation; assay type: functional, organism-based; set-up: dose 25 mg/kg; outline: as §1
[8] = tested on: Fusarium solani; assay: Antifungal activity against high inoculum 2.9 x 10^6 conidia/animal Fusarium solani infected in ICR mouse assessed as rate of survival at 12.5 mg/kg, po BID treated after 12 hrs of inoculation; assay type: functional, organism-based; set-up: dose 12.5 mg/kg; outline: as §1
[9] = tested on: Fusarium solani; assay: Antifungal activity against inoculum range 6.5 x 10^5 to 6.8 x 10^5 conidia/animal Fusarium solani infected in ICR mouse assessed as bacterial count in kidney tissue at 25 mg/kg, po BID treated after 12 hrs of inoculation; assay type: functional; outline: as §2
[10] = tested on: Fusarium solani; assay: Antifungal activity against low - inoculum 7.5 x 10^4 conidia/ml Fusarium solani infected in ICR mouse assessed as rate of survival at 25 mg/kg, po BID treated 2 days prior of infection; assay type: functional, organism-based; set-up: dose 25 mg/kg
Outline: (§4)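 Dosing began 2 days before i.v. F. solani 95-2478 challenge in ICR mice made neutropenic with 5-fluorouracil (150 mg/kg i.v., day −1). Posaconazole oral suspension was gavaged BID through day 9, with observation off drug until day 15, n ≥10 per regimen. Moribund animals were euthanized and scored dead the next day. Kaplan-Meier median survival was compared with untreated controls.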

[11] = tested on: Fusarium solani; assay: Antifungal activity against inoculum range 7.7 x 10^4 to 7.8 x 10^4 conidia/animal Fusarium solani infected in ICR mouse assessed as bacterial count in kidney tissue at 6.25 mg/kg, po BID treated after 12 hrs of inoculation; assay type: functional; outline: as §2
[12] = tested on: Fusarium solani; assay: Antifungal activity against inoculum range 7.7 x 10^4 to 7.8 x 10^4 conidia/animal Fusarium solani infected in ICR mouse assessed as rate of survival at 6.25 mg/kg, po BID treated after 12 hrs of inoculation; assay type: functional, organism-based; set-up: dose 6.25 mg/kg; outline: as §1
[13] = tested on: Fusarium solani; assay: Antifungal activity against inoculum of 1x10^4 conidia/ml Fusarium solani isolate 95-2478 after 24 hrs by XTT assay; assay type: functional, organism-based; conditions: isolate 95-2478, 24 h; outline: as §3
[14] = tested on: Fusarium solani; assay: Antifungal activity against low - inoculum 7.5 x 10^4 conidia/ml Fusarium solani infected in ICR mouse assessed as bacterial count in kidney tissue at 12.5 mg/kg, po BID treated 2 days prior of infection; assay type: functional
Outline: (§5)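 Prophylaxis model: posaconazole oral suspension was given by gavage BID starting 2 days before i.v. conidial challenge and continued to day 9. ICR mice were made neutropenic with 5-fluorouracil 150 mg/kg i.v. 1 day pre-inoculation, with n ≥10 per regimen. Kidneys were homogenized and plated on potato dextrose agar, and CFU/g was read after 48 h. Results were compared with untreated controls by Mann-Whitney.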

[15] = tested on: Fusarium solani; assay: Antifungal activity against inoculum range 6.5 x 10^5 to 6.8 x 10^5 conidia/animal Fusarium solani infected in ICR mouse assessed as bacterial count in kidney tissue at 6.25 mg/kg, po BID treated after 12 hrs of inoculation; assay type: functional; outline: as §2
[16] = tested on: Fusarium oxysporum; assay: Antifungal activity against Fusarium oxysporum isolate infected in ICR mouse; assay type: functional
[17] = Drug concentration in uninfected nonimmunosppressed ICR mouse serum at 50 mg/kg, po BID after 4 hrs; assay type: ADME, organism-based; set-up: dose 50 mg/kg, route oral; conditions: read-out: Drug uptake
Outline: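 Uninfected, nonimmunosuppressed mice received 5 oral-gavage BID doses, and serum was taken 4 h after the last dose. Serum (100 μl, duplicate) was placed in wells cut in potato dextrose agar seeded with Candida kefyr ATCC 66028 at 1 × 10^4 cells/ml. Inhibition zones were measured after 48 h, and concentration was interpolated from a standard curve.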

[18] = tested on: Fusarium solani; assay: Antifungal activity against low - inoculum 7.5 x 10^4 conidia/ml Fusarium solani infected in ICR mouse assessed as rate of survival at 6.25 mg/kg, po BID treated 2 days prior of infection; assay type: functional, organism-based; set-up: dose 6.25 mg/kg; outline: as §4
[19] = tested on: Fusarium solani; assay: Antifungal activity against low - inoculum 7.5 x 10^4 conidia/ml Fusarium solani infected in ICR mouse assessed as bacterial count in kidney tissue at 50 mg/kg, po BID treated 2 days prior of infection; assay type: functional; outline: as §5
[20] = tested on: Fusarium solani; assay: Antifungal activity against inoculum of 1x10^4 conidia/ml Fusarium solani isolate 95-2478 after 48 hrs by XTT assay; assay type: functional, organism-based; conditions: isolate 95-2478, 48 h; outline: as §3
[21] = tested on: Fusarium solani; assay: Antifungal activity against mid- inoculum 6.5 x 10^5 conidia/ml Fusarium solani infected in ICR mouse assessed as bacterial count in kidney tissue at 12.5 mg/kg, po BID treated 2 days prior of infection; assay type: functional; outline: as §5
[22] = tested on: Fusarium solani; assay: Antifungal activity against high inoculum 2.9 x 10^6 conidia/animal Fusarium solani infected in ICR mouse assessed as bacterial count in kidney tissue at 25 mg/kg, po BID treated after 12 hrs of inoculation; assay type: functional; outline: as §2

With `CC[C@@H]([C@H](C)O)n1ncn(-c2ccc(N3CCN(c4ccc(OC[C@@H]5CO[C@@](Cn6cncn6)(c6ccc(F)cc6F)C5)cc4)CC3)cc2)c1=O` [POSACONAZOLE] the Activity [1] was “Active”, the log10CFU/g [2] was 5 and the Activity [3] was “Active”. It also gave a log10CFU/g [4] of 5.1, an IC50 [5] of over 8 µg/mL and an IC90 [5] of over 8 µg/mL. For the same compound, the Activity [6] was “Active”, the Activity [7] was “Active” and the Activity [8] was “Active”. For the same compound, the log10CFU/g [9] was 5.6, the Activity [10] was “Active” and the log10CFU/g [11] was 5. For the same compound, the Activity [12] was “Active”, the IC50 [13] was 1.7 µg/mL (≈ 2.43 µM) and the IC90 [13] was 4.1 µg/mL (≈ 5.85 µM). For the same compound, the log10CFU/g [14] was 4.4, the log10CFU/g [15] was 6 and the MIC [16] was over 16 µg/mL. For the same compound, the concentration at 4 h [17] was 5300 ng/mL, the Activity [18] was “Active” and the log10CFU/g [19] was 2.9. The IC50 [20] was 4.7 µg/mL (≈ 6.71 µM), the IC90 [20] was over 8 µg/mL and the log10CFU/g [21] was 5.5. For the same compound, the log10CFU/g [22] was 5.3.
